Results from different studies.

| SMILES | species | sample | route | dose | time | notes | concentration |
| --- | --- | --- | --- | --- | --- | --- | --- |
| c1ccc(-c2nc(N3CCC(c4ccccn4)C3)c3ccccc3n2)nc1 (centres unmarked) | female BALB/c mouse | plasma | oral | 50 mg/kg | 24 h |  | 63.5 ng/mL |
| O=c1nc(N2CCN(CC3CCCCC3)CC2)sc2c([N+](=O)[O-])cc(C(F)(F)F)cc12 | CD-1 mouse | lung | intravenous | 10 mg/kg | 15 min |  | 2830 ng/mL |
| CC(C)(Nc1nc(-c2ccccn2)nc2ccccc12)c1ccccn1 | female BALB/c mouse | plasma | oral | 50 mg/kg | 1 h |  | 4740 ng/mL |
| CC(C)CN(C[C@@H](O)[C@H](Cc1ccccc1)NC(=O)O[C@H]1CO[C@H]2OCC[C@H]21)S(=O)(=O)c1ccc(N)cc1 | BALB/c mouse | plasma | intravenous | 2.5 mg/kg | 12 h |  | 0.33 ng/mL |
| O=S(=O)(c1cccc(C(F)(F)F)c1)N1CCc2ccc(OCc3c(Cl)cncc3Cl)cc21 | mouse | plasma | intraperitoneal | 10 mg/kg | 2 h |  | 890 nM |
| Cc1ccc(-c2cccc3cnc(Nc4ccc(C(=O)N5CCOCC5)cc4)nc23)cn1 | mouse | brain | intraperitoneal | 10 mg/kg | 2 h |  | 0 nM |
| COc1cc(F)c([C@@H]2CNC(=O)[C@H]2NC(=O)Nc2ccccc2)c(F)c1 | C57BL/6 mouse | plasma | oral | 3 mg/kg | 2 h |  | 84 nM |
| CC(C)Cc1nn(C)c(=O)c2c(SCCCO)n(Cc3cccc4ccccc34)cc12 | mouse | plasma | intraperitoneal | 20 mg/kg | 7 days | single dose | 0 nM |
| CC(C)(C)c1cc(NC(=O)Nc2ccc(Oc3ccnc4[nH]c(=O)cnc34)cc2F)n(-c2ccccc2)n1 | BALB/c mouse | plasma | oral | 10 mg/kg/day | 24 h |  | ~1000 nM |
| Cc1c2ccnc(C(=O)N[C@H](C)CN(C)C)c2cc2c3cc(O)ccc3n(C)c12 | male C57BL/6 mouse | brain | intraperitoneal | 10 mg/kg | 2 h | single dose | 80 nM |
| Cc1ccc([N+](=O)[O-])cc1S(=O)(=O)n1c(C)nc2ccccc21 | mouse | liver | intraperitoneal | 30 mg/kg | 24 h |  | 3100 nM |
| CN(C(=O)n1cnc(-c2ccc[n+]([O-])c2)c1)C1CCCCC1 | male CD-1 mouse | plasma | oral | 10 mg/kg | 8 h |  | 83 ng/mL |
| O=C(O)C1CCN(c2ncc(-c3ccc4c(c3)OCCCO4)s2)CC1 | male Swiss mouse | plasma | oral | 30 mg/kg | 8 h | single dose | 4540 ng/mL |
| O=S(=O)(c1ccc(-c2ccc3nccc(Nc4ccncn4)c3c2)cc1)N1CCOCC1 | female BALB/c mouse | plasma | intraperitoneal | 10 mg/kg | 15 min |  | 4460 ng/mL |
| O=S(=O)(c1cccc(C(F)(F)F)c1)N1CCc2ccc(OCc3c(F)cncc3Cl)cc21 | mouse | plasma | intraperitoneal | 10 mg/kg | 4 h |  | 210 nM |
| O=c1cc(-c2ccccc2)oc2c(O)c(O)ccc12 | male CD-1 mouse | brain | oral | 50 mg/kg | 30 min |  | 18 ng/g |
| O=S(=O)(c1cccc(C(F)(F)F)c1)N1c2cc(OCc3c(Cl)cncc3Cl)ccc2CC1C(F)(F)F (centres unmarked) | mouse | plasma | intraperitoneal | 10 mg/kg | 4 h |  | 160 nM |
| COc1ccc2[nH]c3c(C)c4ccnc(C(=O)N[C@H](C)CN(C)C)c4cc3c2c1 | male C57BL/6 mouse | plasma | intraperitoneal | 10 mg/kg | 2 h | single dose | 40 nM |
| CC(C)Oc1cccc(-c2cnc(N3CCC(C(N)=O)CC3)s2)c1 | male Swiss mouse | plasma | oral | 30 mg/kg | 24 h | single dose | 20.6 ng/mL |
| O=S(=O)(c1cccc(C(F)(F)F)n1)N1CCc2ccc(OCc3c(F)cccc3Cl)cc21 | mouse | plasma | intraperitoneal | 10 mg/kg | 4 h |  | 120 nM |
